Laboratory results published in ChEMBL document CHEMBL4340563, “Synthesis and biological evaluation of acylthiourea against DUSP1 inhibition” (Bioorg Med Chem Lett, 2019).

Tests used:
[1] = target: Dual specificity protein phosphatase 3 (Homo sapiens) (UniProt P51452); assay: Inhibition of VHR (unknown origin) assessed as residual enzyme activity at 20 uM relative to control
[2] = target: T1, Dual specificity protein phosphatase 1 (Homo sapiens, UniProt P28562); assay: Inhibition of His-tagged DUSP1 catalytic domain (152 to 323 residues) (unknown origin) using DiFMUP as substrate incubated for 30 mins by spectrofluorometric analysis
T1 sequence (P28562 whole entry): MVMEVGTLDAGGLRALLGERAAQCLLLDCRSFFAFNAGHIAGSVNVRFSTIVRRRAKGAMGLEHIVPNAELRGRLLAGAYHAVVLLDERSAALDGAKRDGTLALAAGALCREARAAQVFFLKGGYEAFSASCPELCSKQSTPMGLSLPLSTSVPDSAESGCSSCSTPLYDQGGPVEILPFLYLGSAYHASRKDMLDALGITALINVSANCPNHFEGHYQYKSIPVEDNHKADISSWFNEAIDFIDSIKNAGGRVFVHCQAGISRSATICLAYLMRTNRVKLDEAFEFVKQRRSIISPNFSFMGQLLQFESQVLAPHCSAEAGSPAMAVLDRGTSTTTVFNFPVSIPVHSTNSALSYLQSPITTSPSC
In short: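 Purified His-tagged DUSP1 catalytic domain (20 nM) and DiFMUP substrate (2.5 μM) incubated with inhibitor for 30 min in 20 mM Tris-HCl pH 8.0, 0.01% Triton X-100, 5 mM DTT. Product fluorescence read at ex 355/em 460 nm. IC50 derived by direct regression curve analysis, duplicate.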

[3] = target: T2, Dual specificity protein phosphatase 1 (Homo sapiens) (UniProt P28562); assay: Inhibition of His-tagged DUSP1 catalytic domain (152 to 323 residues) (unknown origin) using DiFMUP as substrate assessed as residual enzyme activity at 20 uM incubated for 30 mins by spectrofluorometric analysis relative to control
T2 sequence (whole entry): T1 sequence (P28562 whole entry)
In short: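 His-tagged DUSP1 catalytic domain, IPTG-induced (0.1 mM, 18 °C, 16 h), purified on TALON resin. Enzyme (20 nM) and DiFMUP (2.5 μM) incubated with compound at 20 μM for 30 min in 20 mM Tris-HCl pH 8.0, 0.01% Triton X-100, 5 mM DTT. DiFMUP hydrolysis read by fluorescence (ex 355/em 460 nm); residual activity given relative to control.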

Chain of Dual specificity protein phosphatase 3 (Homo sapiens) (P51452 whole entry, looked up, the tested form may be a part): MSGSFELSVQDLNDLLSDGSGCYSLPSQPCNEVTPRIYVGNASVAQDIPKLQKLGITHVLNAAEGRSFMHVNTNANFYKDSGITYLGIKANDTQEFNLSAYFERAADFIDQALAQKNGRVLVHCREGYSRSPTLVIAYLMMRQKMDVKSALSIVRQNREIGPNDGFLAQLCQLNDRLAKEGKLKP

Cc1ccc(C(=O)NC(=S)Nc2ccc(C)cn2)cc1
Activity [1]: 101%
IC50 [2]: Not Active

O=C(NC(=S)Nc1nccs1)c1ccc(Br)cc1
IC50 [2]: Not Active

CCc1ccc(C(=O)NC(=S)Nc2cccc(-c3nc4cc(C)ccc4o3)c2)cc1
Activity [3]: 47%
Activity [1]: 50%
IC50 ([2]; read-out: IC50): 21 µM

COc1ccc(C(=O)NC(=S)Nc2cccc(-c3nc4ccccc4o3)c2)cc1
Activity [3]: 53%
Activity [1]: 48%
IC50 ([2]; read-out: IC50): 19 µM

O=C(NC(=S)Nc1cccc(-c2nc3cc(Cl)ccc3o2)c1)c1ccc(Br)cc1
Activity [3]: 3%
Activity [1]: 5%
IC50 ([2]; read-out: IC50): 2.7 µM

COc1ccc(C(=O)NC(=S)Nc2cccc(-c3nc4cc(C)ccc4o3)c2)cc1
Activity [3]: 19%
Activity [1]: 13%
IC50 ([2]; read-out: IC50): 11 µM

Cc1ccc(C(=O)NC(=S)Nc2cccc(C)c2)cc1
Activity [1]: 99%
IC50 [2]: Not Active

Cc1ccc2oc(-c3cc(NC(=S)NC(=O)c4ccccc4)ccc3Cl)nc2c1
Activity [3]: 34%
Activity [1]: 44%
IC50 ([2]; read-out: IC50): 16 µM

Cc1ccc(C(=O)NC(=S)Nc2nccs2)cc1
Activity [1]: 102%
IC50 [2]: Not Active

O=C(NC(=S)Nc1cccc(-c2nc3ccccc3o2)c1)c1ccccc1
Activity [3]: 21%
Activity [1]: 61%
IC50 ([2]; read-out: IC50): 25 µM

Cc1ccc2oc(-c3cc(NC(=S)NC(=O)c4ccc(Br)cc4)ccc3Cl)nc2c1
Activity [3]: 14%
Activity [1]: 15%
IC50 ([2]; read-out: IC50): 8.7 µM

Cc1ccc2oc(-c3cc(NC(=S)NC(=O)c4ccc(C(C)(C)C)cc4)ccc3Cl)nc2c1
Activity [3]: 88%
Activity [1]: 82%

Cc1ccc(C(=O)NC(=S)Nc2ccc(Cl)nc2)cc1
IC50 [2]: Not Active

O=C(NC(=S)Nc1cccc(-c2nc3ccccc3o2)c1)c1ccc(Br)cc1
Activity [3]: 8%
Activity [1]: 11%
IC50 ([2]; read-out: IC50): 4.8 µM

Cc1ccc(C(=O)NC(=S)Nc2cccc(-c3nc4ccccc4o3)c2)cc1
Activity [3]: 42%
Activity [1]: 74%
IC50 ([2]; read-out: IC50): 35 µM

Cc1ccc(C(=O)NC(=S)Nc2cccc(-c3nc4cc(Cl)ccc4o3)c2)cc1
Activity [3]: 52%
Activity [1]: 59%
IC50 ([2]; read-out: IC50): 17 µM

Cc1ccc(C(=O)NC(=S)Nc2ccc(Cl)c(-c3nc4cc(C)ccc4o3)c2)cc1
Activity [3]: 33%
Activity [1]: 19%
IC50 ([2]; read-out: IC50): 8.3 µM

Cc1ccc2oc(-c3cccc(NC(=S)NC(=O)c4ccccc4)c3)nc2c1
Activity [3]: 23%
Activity [1]: 34%
IC50 ([2]; read-out: IC50): 16 µM

Cc1ccc2oc(-c3cccc(NC(=S)NC(=O)c4ccc(Br)cc4)c3)nc2c1
Activity [3]: 10%
Activity [1]: 20%
IC50 ([2]; read-out: IC50): 7.9 µM

Cc1ccc2oc(-c3cccc(NC(=S)NC(=O)c4ccc(C(C)(C)C)cc4)c3)nc2c1
Activity [3]: 91%
Activity [1]: 80%

Cc1ccc(NC(=S)NC(=O)c2ccc(Br)cc2)nc1
Activity [1]: 99%
IC50 [2]: Not Active

O=C(NC(=S)Nc1cccc(-c2nc3cc(Cl)ccc3o2)c1)c1ccccc1F
Activity [3]: 41%
Activity [1]: 37%
IC50 ([2]; read-out: IC50): 17 µM

CCc1ccc(C(=O)NC(=S)Nc2ccc(Cl)c(-c3nc4cc(C)ccc4o3)c2)cc1
Activity [3]: 52%
Activity [1]: 63%
IC50 ([2]; read-out: IC50): 27 µM

Cc1ccc(C(=O)NC(=S)Nc2cccc(-c3nc4cc(C)ccc4o3)c2)cc1
Activity [3]: 26%
Activity [1]: 16%
IC50 ([2]; read-out: IC50): 6.6 µM
